From ChEMBL document CHEMBL1687874, “Anti-tubercular agents. Part 6: synthesis and antimycobacterial activity of novel arylsulfonamido conjugated oxazolidinones” (Eur J Med Chem, 2011)
Values after ≈ are worked out from the molar mass of the structure shown.

Legend:
[1] = tested on: Mycobacterium tuberculosis; test: Antimycobacterial activity against Mycobacterium tuberculosis H37Rv after 3 to 4 weeks by microplate alamar blue assay; assay type: functional
[2] = Selectivity index, ratio of IC50 for human HFF cells to MIC for Mycobacterium tuberculosis H37Rv; assay type: functional
In short: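 SI computed as IC50 on HFF cells (24 h MTT) divided by MIC against M. tuberculosis H37Rv (3–4 week microdilution, […]).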

HFF = test: Cytotoxicity against human HFF cells after 24 hrs by MTT assay; assay type: cell-based
In short: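 Human foreskin fibroblasts in DMEM with 10% FCS exposed to test material for 24 h at 37 °C in CO2 incubator. MTT then added, 3 h further at 37 °C. Formazan read at 565 nm; percent cytotoxicity relative to untreated cells, reported as IC50.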

## CN1C(NC[C@H]2CN(c3ccc(N4CCOCC4)c(F)c3)C(=O)O2)=NS(=O)(=O)c2ccccc21
[1]
  MIC: > 6.25 µg/mL

## CCN1C(NC[C@H]2CN(c3ccc(N4CCOCC4)c(F)c3)C(=O)O2)=NS(=O)(=O)c2ccccc21
[1]
  MIC: > 6.25 µg/mL

## O=C1O[C@@H](CNC2=NS(=O)(=O)c3ccccc3N2c2ccccc2)CN1c1ccc(N2CCOCC2)c(F)c1
[1]
  MIC: > 6.25 µg/mL

## CN1C(NC[C@H]2CN(c3ccc(N4CCSCC4)c(F)c3)C(=O)O2)=NS(=O)(=O)c2ccccc21
[1]
  MIC: > 6.25 µg/mL

## CCN1C(NC[C@H]2CN(c3ccc(N4CCSCC4)c(F)c3)C(=O)O2)=NS(=O)(=O)c2ccccc21
[1]
  MIC: > 6.25 µg/mL

## O=C1O[C@@H](CNC2=NS(=O)(=O)c3ccccc3N2c2ccccc2)CN1c1ccc(N2CCSCC2)c(F)c1
[1]
  MIC: > 6.25 µg/mL

## O=C1O[C@@H](CNS(=O)(=O)c2ccccc2)CN1c1ccc(N2CCOCC2)c(F)c1
[1]
  MIC: > 6.25 µg/mL

## O=C1O[C@@H](CNS(=O)(=O)c2ccc(Cl)cc2)CN1c1ccc(N2CCOCC2)c(F)c1
[1]
  MIC: > 6.25 µg/mL

## O=C1O[C@@H](CNS(=O)(=O)c2ccc(F)cc2)CN1c1ccc(N2CCOCC2)c(F)c1
[2]
  Selectivity Index: >100
[1]
  MIC: 1 µg/mL (≈ 2.21 µM)
HFF
  IC50: > 100 µM

## Cc1ccc(S(=O)(=O)NC[C@H]2CN(c3ccc(N4CCOCC4)c(F)c3)C(=O)O2)cc1
[1]
  MIC: > 6.25 µg/mL

## CC(=O)NC[C@H]1CN(c2ccc(N3CCN(C4=NS(=O)(=O)c5ccccc5N4C)CC3)c(F)c2)C(=O)O1
[2]
  Selectivity Index: >100
[1]
  MIC: 1 µg/mL (≈ 1.88 µM)
HFF
  IC50: > 100 µM

## CCN1C(N2CCN(c3ccc(N4C[C@H](CNC(C)=O)OC4=O)cc3F)CC2)=NS(=O)(=O)c2ccccc21
[2]
  Selectivity Index: >50
[1]
  MIC: 1 µg/mL (≈ 1.84 µM)
HFF
  IC50: > 50 µM

## CC(=O)NC[C@H]1CN(c2ccc(N3CCN(C4=NS(=O)(=O)c5ccccc5N4c4ccccc4)CC3)c(F)c2)C(=O)O1
[2]
  Selectivity Index: >8
[1]
  MIC: 6.25 µg/mL (≈ 10.5 µM)
HFF
  IC50: > 50 µM

## CN1C(NC[C@H]2CN(c3ccc(N4CCN(C(=O)/C=C/c5ccc(-c6ccc(Cl)cc6)o5)CC4)c(F)c3)C(=O)O2)=NS(=O)(=O)c2ccccc21
[1]
  MIC: > 6.25 µg/mL

## CCN1C(NC[C@H]2CN(c3ccc(N4CCN(C(=O)/C=C/c5ccc(-c6ccc(Cl)cc6)o5)CC4)c(F)c3)C(=O)O2)=NS(=O)(=O)c2ccccc21
[1]
  MIC: > 6.25 µg/mL

## O=C(/C=C/c1ccc(-c2ccc(Cl)cc2)o1)N1CCN(c2ccc(N3C[C@H](CNC4=NS(=O)(=O)c5ccccc5N4c4ccccc4)OC3=O)cc2F)CC1
[1]
  MIC: > 6.25 µg/mL

## CC(=O)NC[C@H]1CN(c2ccc(N3CCOCC3)c(F)c2)C(=O)O1 [LINEZOLID]
[1]
  MIC: 2 µg/mL (≈ 5.93 µM)

## CO[C@H]1/C=C/O[C@@]2(C)Oc3c(C)c(O)c4c(O)c(c(/C=N/N5CCN(C)CC5)c(O)c4c3C2=O)NC(=O)/C(C)=C\C=C\[C@H](C)[C@H](O)[C@@H](C)[C@@H](O)[C@@H](C)[C@H](OC(C)=O)[C@@H]1C [RIFAMPIN]
[1]
  MIC: 0.12 µg/mL (≈ 0.146 µM)
